Experimental data published in ChEMBL document CHEMBL4680104, “Structure-Based Optimization of Small-Molecule Inhibitors for the β-Catenin/B-Cell Lymphoma 9 Protein-Protein Interaction” (J Med Chem, 2018).

What was measured:
[1] = biological target: T1, beta-catenin-B-cell lymphoma 9 protein complex (Homo sapiens, UniProt P35222); test: Inhibition of protein interaction between C-terminal 6x-histidine tagged full-length beta-catenin (1 to 781 residues) (unknown origin)/N-terminal biotinylated human BCL9 ( 350 to 375 residues) incubated for 1 hr by Alpha-screen competitive inhibition assay; format: protein-complex assay
T1 sequence (P35222 whole entry): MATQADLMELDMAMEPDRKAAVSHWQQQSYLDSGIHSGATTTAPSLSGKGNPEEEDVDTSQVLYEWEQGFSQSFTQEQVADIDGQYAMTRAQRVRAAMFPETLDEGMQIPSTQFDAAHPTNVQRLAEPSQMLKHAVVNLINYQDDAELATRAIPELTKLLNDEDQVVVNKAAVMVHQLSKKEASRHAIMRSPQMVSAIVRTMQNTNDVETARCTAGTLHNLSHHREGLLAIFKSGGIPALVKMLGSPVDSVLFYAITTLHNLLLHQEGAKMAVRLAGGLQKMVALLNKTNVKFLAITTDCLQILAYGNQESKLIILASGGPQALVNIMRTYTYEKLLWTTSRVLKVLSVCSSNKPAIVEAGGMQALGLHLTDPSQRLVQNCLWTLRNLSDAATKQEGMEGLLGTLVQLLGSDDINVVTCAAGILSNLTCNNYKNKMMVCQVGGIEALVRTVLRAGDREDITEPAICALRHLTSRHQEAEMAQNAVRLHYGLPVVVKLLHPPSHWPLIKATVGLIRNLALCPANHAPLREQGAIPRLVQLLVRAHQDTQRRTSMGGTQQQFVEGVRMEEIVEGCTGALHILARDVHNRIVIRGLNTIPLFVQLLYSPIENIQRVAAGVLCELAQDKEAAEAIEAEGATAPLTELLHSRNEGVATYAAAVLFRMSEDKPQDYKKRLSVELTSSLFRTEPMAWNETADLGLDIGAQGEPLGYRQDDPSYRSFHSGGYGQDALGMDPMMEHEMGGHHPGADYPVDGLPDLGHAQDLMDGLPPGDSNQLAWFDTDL
T1 sequence (O00512 whole entry): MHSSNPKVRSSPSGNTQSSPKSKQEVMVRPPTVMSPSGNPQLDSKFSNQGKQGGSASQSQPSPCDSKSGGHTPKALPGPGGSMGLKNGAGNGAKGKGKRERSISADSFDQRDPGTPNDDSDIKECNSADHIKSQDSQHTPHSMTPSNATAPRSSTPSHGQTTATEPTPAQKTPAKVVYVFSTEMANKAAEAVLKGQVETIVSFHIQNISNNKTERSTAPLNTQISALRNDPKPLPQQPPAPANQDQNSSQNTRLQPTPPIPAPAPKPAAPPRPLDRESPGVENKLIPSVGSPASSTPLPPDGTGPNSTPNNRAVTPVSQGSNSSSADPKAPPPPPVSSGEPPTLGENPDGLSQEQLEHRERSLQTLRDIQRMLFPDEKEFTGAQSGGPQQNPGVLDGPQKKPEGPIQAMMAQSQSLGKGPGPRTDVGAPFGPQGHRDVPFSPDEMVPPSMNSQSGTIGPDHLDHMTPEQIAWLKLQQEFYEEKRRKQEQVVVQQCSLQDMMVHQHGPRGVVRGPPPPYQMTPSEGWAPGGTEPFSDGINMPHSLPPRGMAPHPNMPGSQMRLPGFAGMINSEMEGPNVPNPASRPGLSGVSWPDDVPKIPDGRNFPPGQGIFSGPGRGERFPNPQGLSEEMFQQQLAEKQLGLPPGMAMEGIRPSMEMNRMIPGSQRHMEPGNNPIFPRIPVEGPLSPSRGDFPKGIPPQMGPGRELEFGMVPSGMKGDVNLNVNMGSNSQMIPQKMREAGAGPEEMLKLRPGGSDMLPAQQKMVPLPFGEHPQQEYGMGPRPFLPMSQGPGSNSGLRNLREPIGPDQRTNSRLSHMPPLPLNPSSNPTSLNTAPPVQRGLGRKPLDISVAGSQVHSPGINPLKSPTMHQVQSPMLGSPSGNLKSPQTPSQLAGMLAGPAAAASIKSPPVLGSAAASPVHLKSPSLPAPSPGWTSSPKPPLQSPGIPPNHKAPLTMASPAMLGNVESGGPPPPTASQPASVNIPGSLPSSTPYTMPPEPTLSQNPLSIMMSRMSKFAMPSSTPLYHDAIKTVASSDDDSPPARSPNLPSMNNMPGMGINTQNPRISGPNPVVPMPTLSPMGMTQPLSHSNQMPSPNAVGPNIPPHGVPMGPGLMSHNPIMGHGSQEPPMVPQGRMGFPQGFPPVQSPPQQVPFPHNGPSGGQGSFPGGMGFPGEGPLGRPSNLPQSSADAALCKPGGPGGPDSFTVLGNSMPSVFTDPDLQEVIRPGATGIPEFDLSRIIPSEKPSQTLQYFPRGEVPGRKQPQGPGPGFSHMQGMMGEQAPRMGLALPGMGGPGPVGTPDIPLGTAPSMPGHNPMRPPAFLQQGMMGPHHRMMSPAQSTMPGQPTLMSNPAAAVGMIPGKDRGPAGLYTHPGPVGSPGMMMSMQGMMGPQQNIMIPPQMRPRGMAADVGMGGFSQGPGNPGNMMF
Outline: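 Full-length β-catenin (residues 1–781) with a C-terminal His6 tag was expressed in E. coli BL21(DE3) after IPTG induction at 20 °C. It was purified by Ni-NTA, anion-exchange and size-exclusion chromatography. For the assay, 40 nM β-catenin was preincubated for 30 min at 4 °C with 5 nM biotinylated BCL9 or 10 nM biotinylated E-cadherin. Inhibitor was then added for 1 h at 4 °C, followed by 10 μg/mL donor and acceptor beads for 1 h at 4 °C. IC50 was obtained by nonlinear fit and converted to Ki by the Nikolovska-Coleska method. Triplicate, mean ± SD.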

A549 = test: Cytotoxicity in human A549 cells assessed as reduction in cell viability incubated for 72 hrs by MTS assay; format: functional, cell-based; details: A549, 72 h
Outline: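 Cells seeded at 5 × 10^3 cells/well, kept overnight at 37 °C, then exposed to inhibitors at various concentrations for 72 h. Viability read with a freshly mixed PMS (0.92 mg/mL) : MTS (2 mg/mL) reagent at 1:19, incubated 3 h at 37 °C, A490 measured. […] Triplicate; mean ± SD.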

[2] = biological target: beta-catenin-B-cell lymphoma 9 protein complex (Homo sapiens) (UniProt P35222+O00512); test: Inhibition of protein interaction between beta-catenin /BCL9 in human SW480 cells assessed as reduction in Wnt target genes by measuring Axin2 mRNA expression incubated for 24 hrs by qPCR analysis; format: cell-based
Outline: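 SW480 cells at 1 × 10^6/mL were treated with a range of inhibitor concentrations for 24 h. Total RNA was extracted with TRIzol and reverse-transcribed to cDNA. SYBR Green qPCR was run for Axin2, LEF1 and cyclin D1, with HPRT as a non-target housekeeping gene. CT values were normalized to GAPDH. Triplicate.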

[3] = biological target: T1, beta-catenin-B-cell lymphoma 9 protein complex; test: Inhibition of protein interaction between beta-catenin (unknown origin)/BCL9 in human SW480 cells transfected with beta-catenin assessed as reduction in Wnt/beta-catenin transactivation incubated for 24 hrs by Wnt-responsive TOP-Flash luciferase reporter assay; format: cell-based

Structure (SMILES) | Ki [1] [µM] | IC50 (A549) [µM] | inhibition [2] | IC50 [3] [µM]
Cl.Cl.O=C(Nc1ccc(O[C@H]2CCNC2)c(-c2ccc(F)cc2)c1)c1ccc(O[C@H]2CCNC2)c(-c2ccc3ccsc3c2)c1 | 1.3 | 9.4 | Dose-dependent effect | 1.2
Cc1cc(F)ccc1-c1cc(NC(=O)c2ccc(O[C@H]3CCNC3)c(-c3ccc(F)c(F)c3)c2)ccc1O[C@H]1CCNC1.Cl.Cl | 3.5 | 10 | – | 2
Cl.Cl.O=C(Nc1ccc(O[C@H]2CCNC2)c(-c2ccc(F)cc2)c1)c1ccc(O[C@H]2CCNC2)c(C2CCC(C(F)(F)F)CC2)c1 (some centres not stated) | 4.2 | 4.8 | – | 10
Cl.Cl.O=C(Nc1ccc(O[C@@H]2CCNC2)c(-c2cccc(-c3nn[nH]n3)c2)c1)c1ccc(O[C@H]2CCNC2)c(-c2ccc(F)c(F)c2)c1 | – | > 400 | Dose-dependent effect | 25
Cl.Cl.O=C(Nc1ccc(O[C@H]2CCNC2)c(-c2ccc(F)cc2)c1)c1ccc(O[C@H]2CCNC2)c(-c2ccc3cc(F)ccc3c2)c1 | 1.3 | 3.7 | – | 12
Cl.Cl.O=C(Nc1ccc(O[C@H]2CCNC2)c(-c2ccc(F)cc2)c1)c1cnc(O[C@H]2CCNC2)c(-c2ccc(F)c(F)c2)c1 | 8.7 | 26 | – | 5.9
Cl.Cl.O=C(Nc1ccc(O[C@H]2CCNC2)c(-c2ccc(F)cc2)c1)c1ccc(O[C@H]2CCNC2)c(-c2ccc(F)c(F)c2)c1 | 2.1 | – | Dose-dependent effect | 2.9
